The species named for data set [1] is Mus musculus. Description: In vitro hepatic microsomal metabolism in mouse. Format: functional. Particulars: Liver.
The test system of another data set is Monkey. Description: In vitro hepatic microsomal metabolism in monkey. Format: functional. Particulars: Cercopithecidae, Liver. In outline: (§1)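 Microsomes from F344 rat, beagle dog, cynomolgus monkey or pooled human were incubated at 37 °C in a shaking bath. The oxidative arm used pH 7.4 Tris with NADPH and was run 3 h. The glucuronidation arm used pH 7.4 Tris-Brij with MgCl2 and UDPGA and was run 1 h. Compound was added from an acetone stock. Reactions were stopped with chilled acetonitrile, and unincubated controls were compared. Remaining parent was measured by HPLC.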

The next data set is filed under the species Canis familiaris. Description: In vitro hepatic microsomal metabolism in dog. The data set is classed as functional. Particulars: Canis lupus familiaris, Liver. In a few lines: as §1
The subject of data set [2] is Human rhinovirus sp. Description: Compound was tested for resistance (survivors(%)) by extended cycle replication assay conducted in 1 ug/mL Enviroxime.(3A amino acid substitution Gly 72 to Ser). The data set is classed as functional. In outline:
(§2)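 Values are expressed relative to a no-drug control. Mutants of rhinovirus 14 were isolated, sequenced and assayed for resistance by earlier-reported procedures.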

For data set [3], the species on record is Rattus norvegicus. Description: In vitro hepatic microsomal metabolism in rat. The data set is classed as functional. Particulars: Liver. In a few lines:
as §1

For a further data set, the species on record is Homo sapiens. Description: In vitro hepatic microsomal metabolism in human. As to conditions: Liver. The data set is classed as functional. In outline:
as §1

Data set [4] deals with rhinovirus B14. Description: % survivors was determined against mutants of human rhinovirus 14 by extended cycle replication assay in 1 ug/mL enviroxime. Format: functional. In outline: as §2
Data set [5] relates to Human rhinovirus sp. Description: Compound was tested for resistance (survivors(%)) by extended cycle replication assay conducted in 1 ug/mL Enviroxime.(3A amino acid substitution Glu 51 to Val). Format: functional. In outline: as §2
For data set [6], the system named is Human rhinovirus sp. Description: Compound was tested for resistance (survivors(%)) by extended cycle replication assay conducted in 1 ug/mL Enviroxime. wild type. The data set is classed as functional. In a few lines:
as §2

Data set [7] has as its system Human rhinovirus sp. Description: (§3) % survivors was determined against mutants of human rhinovirus 14 by extended cycle replication assay in 1 ug/mL enviroxime by different amino acid substitution. Format: functional. In outline: as §2
Data set [8] concerns rhinovirus B14. Described as §3. Format: functional. In outline: as §2
Data set [9] has as its system rhinovirus B14. Description: % survivors was determined against mutants of human rhinovirus 14 by extended cycle replication assay in 1 ug/mL enviroxime by different amino acid substitution by different amino acid substitution. Format: functional. In outline: as §2
For data set [10], the system named is Human rhinovirus sp. Description: Compound was tested for resistance (survivors(%)) by extended cycle replication assay conducted in 1 ug/mL Enviroxime.(3A amino acid substitution Glu 34 to Val). Format: functional. In a few lines:
as §2

Data set [11] has as its system Human rhinovirus sp. Description: Compound was tested for resistance (survivors(%)) by extended cycle replication assay conducted in 1 ug/mL Enviroxime.(3A amino acid substitution Asp 28 to Tyr). The data set is classed as functional. In a few lines:
as §2

Data set [12] has as its system Human rhinovirus sp. Description: Compound was tested for resistance (survivors(%)) by extended cycle replication assay conducted in 1 ug/mL Enviroxime.(3A amino acid substitution Ile 77 to Val). The data set is classed as functional. In a few lines: as §2
In data set [13] the test system is Human rhinovirus sp. Description: Compound was tested for resistance (survivors(%)) by extended cycle replication assay conducted in 1 ug/mL Enviroxime.(3A amino acid substitution Met 54 to Ile). Format: functional. In a few lines:
as §2

The subject of data set [14] is Human rhinovirus sp. Description: Compound was tested for resistance (survivors(%)) by extended cycle replication assay conducted in 1 ug/mL Enviroxime.(3A amino acid substitution Ile 42 to Val). The data set is classed as functional. In a few lines:
as §2

Data set [15] concerns Human rhinovirus sp. Description: Compound was tested for resistance (survivors(%)) by extended cycle replication assay conducted in 1 ug/mL Enviroxime.(3A amino acid substitution Ile 32 to Val). The data set is classed as functional. In outline:
as §2

In data set [16] the test system is Rhesus monkey. Description: In vivo plasma levels in Rhesus monkey was determined at a dose of 8 mg/kg administered orally. Details: dose 8 mg/kg. The data set is classed as functional, organism-based. As to conditions: Cercopithecidae.
Data set [17] in a line: Oral bioavailability in Rhesus monkey (dose 16 mg/kg). Format: ADME, organism-based, Macaca mulatta. Particulars: in vivo. In outline: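 Two female and two male rhesus monkeys were dosed orally (16 mg/kg) and then iv (1 mg/kg) after a 2-week washout. Plasma was sampled from 1 min to 8 h, extracted liquid-liquid into benzene or cyclohexane, and quantified by reverse-phase HPLC (detection limit 10 ng/mL). AUC was calculated by the trapezoidal rule, and bioavailability = (AUCpo/dose)/(AUCiv/dose) × 100.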

The species named for data set [18] is Rattus norvegicus. Description: In vitro hepatic microsomal metabolism in rat. Format: functional. Particulars: Liver. In a few lines:
as §1

For data set [19], the species on record is Mus musculus. Description: In vitro Hepatic microsomal metabolism in mouse. The data set is classed as functional. As to conditions: Liver.
Data set [20] has as its system Rhesus monkey. Description: In vivo plasma levels in Rhesus monkey was determined at a dose of 8 mg/kg administered orally; none detected. The data set is classed as functional, organism-based. The arrangement: dose 8 mg/kg. Particulars: Cercopithecidae.

Consider nine compounds from ChEMBL document CHEMBL1130029 (J Med Chem, 1997).

Where “and” joins values, the source holds several entries; their conditions need not be identical. Equal entries are not always repeated.

On to `CC(C)S(=O)(=O)n1c(N)nc2ccc(/C(=N/O)c3ccccc3)cc21` [ENVIROXIME], for which the Metabolism in the data set listed under Mus musculus [1] was 24%; with Monkey, 80%; in the data set filed under Canis familiaris, 37%; in the data set listed under Rattus norvegicus [3], 39%; in the data set listed under Homo sapiens, 98%. For the same compound, the Survivors with Human rhinovirus sp. [2] is 4.9%; with rhinovirus B14 [4] it was 0.6% and 2.1%; with Human rhinovirus sp. [5] it was 1.3%; with Human rhinovirus sp. [6] it was 0.07%; with Human rhinovirus sp. [7] it was 1.1% and 0.03%; in the data set with rhinovirus B14 [8], 5.5%. The Survivors came out at 1.5% with rhinovirus B14 [9]; 1.5% in the data set with Human rhinovirus sp. [10]; 2% in the data set with Human rhinovirus sp. [11]; 0.7% in the data set with Human rhinovirus sp. [12]; 1.9% in the data set with Human rhinovirus sp. [13]; 1.7% in the data set on Human rhinovirus sp. [14]. The Survivors in the data set with Human rhinovirus sp. [15] is 0.7%.
`C#C/C=C(\c1ccccc1)c1ccc2nc(N)n(S(=O)(=O)C(C)C)c2c1` registered a Plasma concentration in the data set with Rhesus monkey [16] of 70 ng/mL. The same compound showed a bioavailability in data set [17] of 9%.
Take `C/C=C(\c1ccccc1)c1ccc2nc(N)n(S(=O)(=O)C(C)C)c2c1` [ENVIRADENE]: the Metabolism is 27% in the data set listed under Rattus norvegicus [18]; 88% in the data set on Monkey; 40% in the data set filed under Canis familiaris; 73% in the data set listed under Homo sapiens; 36% in the data set filed under Mus musculus [19]. The Plasma concentration in the data set with Rhesus monkey [16] came to 14 ng/mL; in the data set with Rhesus monkey [16] (tested as the 2H-labelled form), 10 ng/mL.
In the case of `C#C/C=C(\c1ccc([S+](C)[O-])cc1)c1ccc2nc(N)n(S(=O)(=O)C(C)C)c2c1` (configuration not stated), the bioavailability in data set [17] came to 3%.
Take `C=C/C=C(\c1ccccc1)c1ccc2nc(N)n(S(=O)(=O)C(C)C)c2c1`: the Plasma concentration result in the data set on Rhesus monkey [20] was “none detected”.
`C#C/C=C(\c1ccc(SC)cc1)c1ccc2nc(N)n(S(=O)(=O)C(C)C)c2c1` yielded a bioavailability in data set [17] of 5%.
As to `C#C/C=C(\c1ccc(OC)cc1)c1ccc2nc(N)n(S(=O)(=O)C(C)C)c2c1`, the Survivors is 6.8% in the data set on Human rhinovirus sp. [2]; 3.8% in the data set with Human rhinovirus sp. [5]; 0.05% in the data set with Human rhinovirus sp. [6]; 5% in the data set with Human rhinovirus sp. [10]; 4.7% in the data set on Human rhinovirus sp. [11]; 2.2% in the data set on Human rhinovirus sp. [12]. The Survivors is given as 3.5% with Human rhinovirus sp. [13], 5.6% with Human rhinovirus sp. [14] and 2.3% in the data set on Human rhinovirus sp. [15]. In addition, the bioavailability in data set [17] is 5%.
Consider `C#C/C=C(\c1ccc(OCC)cc1)c1ccc2nc(N)n(S(=O)(=O)C(C)C)c2c1`, for which, in data set [17], the bioavailability is 4%.
Take `C#C/C=C(\c1ccc(F)cc1)c1ccc2nc(N)n(S(=O)(=O)C(C)C)c2c1`: the Metabolism in the data set filed under Mus musculus [1] came to 13%; in the data set on Monkey, 37%; in the data set filed under Canis familiaris it was 31%; in the data set filed under Rattus norvegicus [3], 29%; in the data set filed under Homo sapiens it was 12%. Besides, the bioavailability in data set [17] was 23%.
